PMC7559877 (iScience, 2020)

Tests used:
IFN-γ = IFN-γ production by CTLs derived from treated DL mice; type: in vivo; details: CD8+ T cells; text to Figure 5K
Outline: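 CD8+ T cells (CTLs) are taken from DL lymphoma-bearing mice treated with oral test compound plus rIL15-activated dendritic cells and compared with cells from untreated DL mice. IFN-γ is read by flow cytometry histogram. Data shown are representative of four experiments (n = 4).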

[1] = tested on: CD4+CD25+FOXP3+ Treg cells; assay: Flow cytometry of CD4+CD25+FOXP3+ Treg cells in DL mice; type: in vivo; details: in the spleen (so in the source); DL mouse 19.4%; Figure 2I
JE6.1 = assay: Tumoricidal activity against human lymphoma cell line JE6.1; type: cell-based
U937 = assay: Tumoricidal activity against human lymphoma cell line U937; type: cell-based; details: U-937
Raji = assay: Tumoricidal activity against human lymphoma cell line Raji; type: cell-based
DL tumor cells = assay: In vitro tumoricidal activity; type: cell-based, murine; details: Mus musculus, read-out: growth inhibition, highest inhibition recorded
THP-1 = assay: Tumoricidal activity against human lymphoma cell line THP-1; type: cell-based

Cc1cccc(-c2nn3c(c2-c2ccnc4ccc(C(N)=O)cc24)CCC3)n1 [galunisertib]
IFN-γ in T cells derived from treated animals (IFN-γ): 52%
CD4+CD25+ cells [1]: intermediate effect
IC50 (JE6.1): 164 nM
IC50 (U937): 124 nM
IC50 (Raji): 776 nM
inhibition at 10 µM (DL tumor cells): ~80%
IC50 (THP-1): 108 nM
